Source: PubChem (Johns Hopkins Ion Channel Center)
This is a sample that favours compounds with a hit; in the whole collection about 2.3% have one here.
TRPC4 potent = positive allosteric modulators of TRPC4, primary screen, cell-based, mouse TRPC4beta, HEK293 mu-opioid, Fluo-4 calcium. DAMGO EC20, Fluo-4 Ca2+ flux; active compounds read high. B-score at 10 µM. AID 2227, 2009. Short transient receptor potential channel 4 (Mus musculus), Q9QUQ5. hit rate 0.42% among 310,000;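 active means B-score of calcium response area above 5 SD of library B-scores, with initial fluorescence ratio within 5 SD of library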;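 further: B-score of integrated fluorescence ratio over time as area under calcium response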
TRPC4 inh = inhibitors of mouse TRPC4 channel, primary screen, Fluo4 calcium, HEK293 TRPC4beta/mu-opioid cells. hit rate 0.39% among 300,000. Short transient receptor potential channel 4 (Mus musculus), Q9QUQ5. B-score at 10 µM. DAMGO-evoked Fluo4 calcium flux; active compounds read low;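 active means B-score over 3 SD under the library average, no early fluorescence shift, positive overall ratio signal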
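Assay system: TRPC4beta/mu-opioid receptor HEK293 cell line; compound dosing: single concentration per test compound; detection: Fluo4 Ca2+ flux fluorescence; evaluation: per-well B score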
TRPC4 agonist = activators of mouse TRPC4 channel, primary screen, Fluo4 calcium, HEK293 TRPC4beta/mu-opioid cells; AID 2237, 2010; hit rate 0.49% among 310,000; Short transient receptor potential channel 4 (Mus musculus), Q9QUQ5; Fluo4 calcium fluorescence; active compounds read high; B-score at 10 µM;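 active means B-score above 5 SD of library B-scores, and initial fluorescence ratio not above library mean plus 5 SD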;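 further: positive B-score marks a calcium rise read as TRPC4 activation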
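Technique: kinetic Fluo4 calcium fluorescence; Test system: TRPC4beta and mu-opioid receptor HEK293 stable cells; Measure: B-scored integrated calcium fluorescence ratio; Benchmarks: low control buffer alone, high control maximal DAMGO; Schedule: 45 min room-temperature Fluo4 loading, 110 s read.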
TRPC6 inh = mouse TRPC6 channel inhibitors, primary screen, cell-based, HEK293, membrane potential dye. ACh-evoked depolarization; active compounds read low. B-score at 10 µM. hit rate 1.1% among 310,000. AID 2553, 2010;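 active means B-score under library mean minus 3 SD, initial fluorescence not abnormally high, positive integrated signal ratio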;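 further: B-score derived from integrated fluorescence ratio over the kinetic read; more negative B-score means stronger inhibition of depolarization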
Target sequence (Q61143 whole entry, looked up): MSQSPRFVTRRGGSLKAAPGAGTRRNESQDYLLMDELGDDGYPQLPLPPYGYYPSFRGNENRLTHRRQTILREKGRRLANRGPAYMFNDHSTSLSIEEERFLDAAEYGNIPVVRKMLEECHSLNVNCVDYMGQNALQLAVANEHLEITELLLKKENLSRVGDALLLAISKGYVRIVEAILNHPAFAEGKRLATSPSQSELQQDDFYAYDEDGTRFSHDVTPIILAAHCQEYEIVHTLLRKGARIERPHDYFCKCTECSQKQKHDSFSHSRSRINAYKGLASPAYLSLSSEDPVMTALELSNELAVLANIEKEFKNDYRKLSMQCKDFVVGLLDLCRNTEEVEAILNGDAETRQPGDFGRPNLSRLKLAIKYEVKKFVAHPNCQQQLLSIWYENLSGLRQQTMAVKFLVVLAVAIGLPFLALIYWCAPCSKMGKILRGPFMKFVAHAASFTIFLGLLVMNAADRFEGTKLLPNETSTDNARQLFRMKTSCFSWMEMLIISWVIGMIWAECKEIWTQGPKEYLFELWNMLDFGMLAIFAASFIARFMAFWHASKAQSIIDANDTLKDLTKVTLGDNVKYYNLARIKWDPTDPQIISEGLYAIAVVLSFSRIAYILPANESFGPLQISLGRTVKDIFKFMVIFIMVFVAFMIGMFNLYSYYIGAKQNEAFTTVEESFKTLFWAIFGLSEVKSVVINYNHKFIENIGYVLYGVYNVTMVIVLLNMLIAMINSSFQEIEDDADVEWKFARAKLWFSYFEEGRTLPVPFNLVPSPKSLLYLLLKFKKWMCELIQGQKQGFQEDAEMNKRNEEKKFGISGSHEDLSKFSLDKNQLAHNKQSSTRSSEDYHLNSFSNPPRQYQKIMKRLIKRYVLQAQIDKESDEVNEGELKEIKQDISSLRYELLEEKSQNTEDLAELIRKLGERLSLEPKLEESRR
TRPC6 activator = mouse TRPC6 channel activators, primary screen, cell-based, HEK293, membrane potential dye; HEK293-TRPC6 membrane potential dye fluorescence; active compounds read high; B-score at 10 µM; AID 2550, 2010; Short transient receptor potential channel 6 (Mus musculus), Q61143; hit rate 0.13% among 310,000;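 active means B-score of the integrated fluorescence ratio above library mean plus 3 SD, and starting fluorescence ratio within library mean plus 5 SD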;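 further: higher score means more depolarization so channel activation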
TRPC4 spec 2 = mouse TRPC4 off-target activity of TRPC6 inhibitors, second screen; shares compounds with TRPC6 inh; HEK293 TRPC4/MOR, membrane potential dye fluorescence; channel activated by saturating DAMGO dose; inhibition, % at 10 µM; hit rate 42% among 920; AID 2776;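 active means compounds whose fluorescence signal differed from control wells by over 3 SD, either direction, in both duplicate plates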
TRPC4 spec = mouse TRPC4 modulation by TRPC6 hits, confirmation, selectivity assay for TRPC6 inhibitor project, cell-based, HEK293 TRPC4/mu-opioid, membrane potential dye. shares compounds with TRPC6 inh. AID 2777, 2010. membrane potential fluorescence. hit rate 61% among 920. activity change, negative = inhibition, % at 10 µM;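 active means rise or fall in signal beyond 3 SD of buffer-only wells in both replicate plates, either sign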;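 further: integrated kinetic ratio of fluorescence range over baseline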
HEK293 MPD ctr 2-1 = nonspecific membrane potential effects, parental HEK293, confirmation, counter-screen for TRPC6 inhibitor project, cell-based, second counter screen; shares compounds with TRPC6 inh; parental HEK293 membrane potential dye fluorescence; maximal acetylcholine challenge after compound addition; signal change vs control, % at 10 µM; hit rate 31% among 920; AID 2779, 2010;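 active means membrane potential signal moving either way by over 3 SD of the maximum-effect control, in both duplicate plates, meaning non-specific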
HEK293 MPD ctr-1 = membrane potential modulation in parental HEK293, confirmation, counter-screen for TRPC6 inhibitor project, cell-based | shares compounds with TRPC6 inh | parental HEK293 membrane potential dye fluorescence | membrane potential signal change, % at 10 µM | hit rate 60% among 920;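 active means membrane potential signal shifting up or down by more than 3 SD of buffer-only wells, on both duplicate plates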
HEK293 MPD ctr-2 = parental HEK293 membrane potential modulation, confirmation, counter-screen for TRPC6 modulator project, cell-based. shares compounds with TRPC6 inh. AID 488924, 2010. membrane potential dye fluorescence. hit rate 51% among 2,400. membrane potential signal change, % at 10 µM;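 active means membrane potential signal moves up or down beyond 5 SD from buffer-only wells, on both duplicate plates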
HEK293 MPD ctr 2-2 = parental HEK293 nonspecific activity of TRPC6 modulators, second screen; shares compounds with TRPC6 inh; inhibition, % at 10 µM; AID 488926; hit rate 14% among 2,400; membrane potential dye fluorescence; after compound, maximal acetylcholine stimulation;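 active means membrane potential signal drops by more than 5 SD from the mean control signal, in both duplicate plates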;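 further: plate controls were acetylcholine ECmax control wells for no effect and buffer only wells for full effect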
TRPC4 ctr mod = TRPC4 modulation by TRPC6 hit compounds, confirmation, selectivity assay for TRPC6 modulator project, cell-based, HEK293 TRPC4/mu-opioid, membrane potential dye, mouse. hit rate 69% among 2,400. AID 488927, 2010. percent change from control (negative = decrease, positive = increase), % at 10 µM. shares compounds with TRPC6 inh. membrane potential fluorescence;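 active means membrane potential signal moved up or down beyond 5 SD of buffer control wells, in both duplicate plates, actives on both sides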;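 further: plate controls were assay buffer wells for no effect and DAMGO maximal-effect wells for full effect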
TRPC4 ctr inh 2 = mouse TRPC4 off-target activity of TRPC6 modulators, second screen. shares compounds with TRPC6 inh. HEK293 TRPC4/mu-opioid, membrane potential dye fluorescence; stimulated with maximal-effect DAMGO. inhibition, % at 10 µM. hit rate 55% among 2,400;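 active means drop in membrane potential signal beyond 5 SD of the control wells in both duplicate plates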;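 further: TRPC4 counter screen for TRPC6 hits run under conditions tuned for TRPC6 not TRPC4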
TRPC6 inh conf = mouse TRPC6 channel inhibitors, confirmation, HEK293 cells, membrane potential dye, duplicate. ACh-evoked depolarization. hit rate 43% among 3,300. AID 488960, 2010. shares compounds with TRPC6 inh. inhibition, % at 10 µM;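 active means fluorescence ratio falls more than 5 SD below the full-stimulation control mean, in both duplicate runs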;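 further: integrated fluorescence ratio of peak minus minimum over baseline after agonist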
TRPC6 act conf = mouse TRPC6 channel activators, confirmation, HEK293 cells, membrane potential dye, duplicate; shares compounds with TRPC6 inh; HEK293-TRPC6 membrane potential dye fluorescence, FDSS; activation, % at 10 µM; hit rate 11% among 2,800; AID 488961, 2010;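 active means ratio signal rise beyond 5 SD above unstimulated control wells' mean, seen in both duplicate runs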;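 further: plate controls were buffer EC0 wells for no effect and acetylcholine ECmax response for full effect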
* marks the source's active call; other numbers are inactive results; ! = not active in a repeat.

Screening COc1ccccc1Cn1c(CCCO)nc2ccccc21 returned TRPC4 potent inactive, TRPC4 inh inactive, TRPC4 agonist inactive, TRPC6 inh inactive and TRPC6 activator inactive.
Screening Cc1nn(S(=O)(=O)c2ccc(Br)cc2)c(C)c1S(=O)(=O)N1CCOCC1 returned TRPC4 potent inactive, TRPC4 inh inactive, TRPC4 agonist inactive, TRPC6 inh inactive and TRPC6 activator inactive.
Screening Cc1cccn2c(=O)c(C=O)c(N3CCCCC3)nc12 returned TRPC4 potent inactive, TRPC4 inh inactive, TRPC4 agonist inactive, TRPC6 inh inactive and TRPC6 activator inactive.
`Cc1cc(C)cc(OCC(=O)N/N=C\c2cn(C)nc2C)c1` gave TRPC4 potent inactive, TRPC4 inh inactive, TRPC4 agonist inactive, TRPC6 inh inactive and TRPC6 activator inactive.
CC(C)(C)c1ccc(-c2nc(NCc3cccnc3)c3ccccc3n2)cc1 was read as TRPC4 potent inactive, TRPC4 inh inactive, TRPC4 agonist inactive, TRPC6 inh -6.8*, TRPC6 activator inactive, HEK293 MPD ctr-2 inactive, HEK293 MPD ctr 2-2 inactive, TRPC4 ctr mod inactive, TRPC4 ctr inh 2 inactive, TRPC6 inh conf inactive and TRPC6 act conf inactive.
C=C1CCN([C@@H](CC(C)C)C(=O)NCCC(C)C)S(=O)(=O)c2ccccc21 was read as TRPC4 potent inactive, TRPC4 agonist inactive, TRPC6 inh inactive and TRPC6 activator inactive.
`O=C(O)Cn1c(O)c(C=Nc2ccccc2)sc1=S` gave TRPC4 potent inactive, TRPC4 inh inactive, TRPC4 agonist inactive, TRPC6 inh -12*!, TRPC6 activator inactive, TRPC4 spec 2 inactive, TRPC4 spec inactive, HEK293 MPD ctr 2-1 inactive, HEK293 MPD ctr-1 inactive, TRPC6 inh conf inactive and TRPC6 act conf inactive.
For COc1ccc(/C=C(/NC(=O)/C=C/c2ccccc2)C(=O)N2CCOCC2)cc1 the results were TRPC4 potent inactive, TRPC4 inh inactive, TRPC4 agonist inactive, TRPC6 inh -5.8*, TRPC6 activator inactive, HEK293 MPD ctr-2 inactive, HEK293 MPD ctr 2-2 inactive, TRPC4 ctr mod inactive, TRPC4 ctr inh 2 inactive, TRPC6 inh conf 42%* and TRPC6 act conf inactive.
Screening O=C(Nc1ccc2nccnc2c1)c1cnccn1 returned TRPC4 potent inactive, TRPC4 inh inactive, TRPC4 agonist inactive, TRPC6 inh -5.8*, TRPC6 activator inactive, HEK293 MPD ctr-2 -272%*, HEK293 MPD ctr 2-2 inactive, TRPC4 ctr mod -48%*, TRPC4 ctr inh 2 42%*, TRPC6 inh conf 49%* and TRPC6 act conf inactive.
CCCn1c(=N)n(CC(=O)c2ccc(Cl)cc2)c2ccccc21 was read as TRPC4 potent inactive, TRPC4 inh inactive, TRPC4 agonist inactive, TRPC6 inh -7.3*, TRPC6 activator inactive, TRPC4 spec 2 26%*, TRPC4 spec 35%*, HEK293 MPD ctr 2-1 258%*, HEK293 MPD ctr-1 3.4%*, TRPC6 inh conf inactive and TRPC6 act conf inactive.
For Oc1ccc(/C=N/NC(=S)Nc2cccnc2)c(O)c1O the results were TRPC4 potent inactive, TRPC4 inh inactive, TRPC4 agonist inactive, TRPC6 inh inactive and TRPC6 activator inactive.
CN1CCN(c2ccc(S(=O)(=O)N3CCCCC3)cc2NC(=O)COc2ccc(F)cc2)CC1 was read as TRPC4 potent 10*, TRPC4 inh inactive, TRPC4 agonist inactive, TRPC6 inh -5.9*, TRPC6 activator inactive, HEK293 MPD ctr-2 inactive, HEK293 MPD ctr 2-2 inactive, TRPC4 ctr mod 10%*, TRPC4 ctr inh 2 74%*, TRPC6 inh conf inactive and TRPC6 act conf inactive.
Cc1ccc(C(C)C)cc1S(=O)(=O)NCc1ccccn1 was read as TRPC4 potent inactive, TRPC4 inh inactive, TRPC4 agonist inactive, TRPC6 inh inactive and TRPC6 activator inactive.
